The text below walks through data of ChEMBL document CHEMBL4382232, “Grayanane Diterpenoid Glucosides from the Leaves of Rhododendron micranthum and Their Bioactivities Evaluation” (2018).

The structures appear in SMILES notation. Active and inactive are the calls of the source. The rule behind the calls is not given here.

One assay concerns RAW264.7. In words: Anti-inflammatory activity in mouse RAW264.7 cells assessed as inhibition of LPS-induced NO production at 40 uM. The class given is functional, cell-based.
In the next assay the test system is MCF7. The assay is described as follows: Cytotoxicity against human MCF7 cells at 40 uM after 48 hrs by MTT assay. The class given is functional, cell-based. On the technique in general: Tetrazolium assays rely on reduction of a dye to a coloured formazan, in cell work by metabolically active cells.
The subject of a further assay is SW480. In words: Cytotoxicity against human SW480 cells at 40 uM after 48 hrs by MTT assay. The format is functional, cell-based.
Another assay concerns SMMC-7721. In words: Cytotoxicity against human SMMC7721 cells at 40 uM after 48 hrs by MTT assay. The format is functional, cell-based.
The test system of a further assay is A549. The assay is described as follows: Cytotoxicity against human A549 cells at 40 uM after 48 hrs by MTT assay. The format is functional, cell-based.
For a further assay, the system named is HL-60. In words: Cytotoxicity against human HL60 cells at 40 uM after 48 hrs by MTT assay. The class given is functional, cell-based.
In assay [1] the target is T1, Tyrosine-protein phosphatase non-receptor type 1 (Homo sapiens) (UniProt P18031).
T1 sequence (whole entry): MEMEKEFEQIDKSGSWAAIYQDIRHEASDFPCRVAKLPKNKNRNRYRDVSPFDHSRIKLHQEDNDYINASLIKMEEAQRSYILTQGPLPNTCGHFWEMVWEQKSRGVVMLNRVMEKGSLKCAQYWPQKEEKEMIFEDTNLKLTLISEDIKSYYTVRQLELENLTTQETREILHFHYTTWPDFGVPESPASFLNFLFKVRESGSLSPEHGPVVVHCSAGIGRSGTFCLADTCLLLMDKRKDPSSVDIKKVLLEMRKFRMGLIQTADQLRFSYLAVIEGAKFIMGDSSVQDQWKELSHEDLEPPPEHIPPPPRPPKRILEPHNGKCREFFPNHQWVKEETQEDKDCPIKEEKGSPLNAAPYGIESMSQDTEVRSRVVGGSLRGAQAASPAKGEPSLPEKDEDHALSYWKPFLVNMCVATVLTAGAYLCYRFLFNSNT
In words: Inhibition of recombinant human PTP1B at 40 uM using pNPP as substrate preincubated for 10 mins followed by substrate addition and measured after 30 mins at 5 mins time interval for 30 mins.

The subject of assay [2] is Mus musculus. In words: Antinociceptive activity in Kunming mouse model of acetic-acid-induced writhing assessed as inhibition of writhing numbers at 5 mg/kg measured for 30 mins relative to control. The format is functional. The note with it: for inhibition in vivo at 5 mg/kg: 0.5 h. In a few lines:
(§1)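 Acetic-acid-induced writhing model in Kunming mice (10 per group); doses 0.2, 1.0 and 5.0 mg/kg; vehicle-treated and morphine positive-control groups; inhibition of writhing relative to vehicle; mean ± SEM; one-way ANOVA with Bonferroni test. Animal work approved by institutional ethics committee.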
A general note: Writhing tests count abdominal constrictions after an irritant is injected.

Assay [3] concerns Mus musculus. In words: Antinociceptive activity in Kunming mouse model of acetic-acid-induced writhing assessed as inhibition of writhing numbers at 1 mg/kg measured for 30 mins relative to control. The note with it: 0.5 h. The format is functional. In short, it runs like this: as §1
Assay [4] deals with Mus musculus. In words: Antinociceptive activity in Kunming mouse model of acetic-acid-induced writhing assessed as inhibition of writhing numbers at 0.2 mg/kg measured for 30 mins relative to control. The format is functional. To be noted: 0.5 h. In short, it runs like this:
as §1

As a reminder, the inhibition in vivo is the share of the control response that was lost under treatment.

For the molecule `C=C1[C@H]2C[C@H](O[C@@H]3O[C@H](CO)[C@@H](O)[C@H](O)[C@H]3O)C(C)(C)[C@]2(O)CC[C@@]23C[C@@H](CC[C@@H]12)[C@](C)(O)C3`, the inhibition entry (in the assay on RAW264.7; in assay [1]) was “inactive” each time. Further, the result with MCF7, in the assay on SW480, in the assay on SMMC-7721, in the assay on A549 and with HL-60 was inactive. Further, the inhibition in vivo at 5 mg/kg in the assay with Mus musculus [2] worked out at 82.3%. For the same molecule, the inhibition in vivo at 1 mg/kg with Mus musculus [3] turned out to be 58.7%. For the same molecule, in the assay with Mus musculus [4], the inhibition in vivo at 0.2 mg/kg is 46.1%.
Consider `C=C1[C@@H]2CC[C@H]3C(C)=C[C@]2(C[C@@H](O)[C@@]2(O)[C@H]1C[C@H](O[C@@H]1O[C@H](CO)[C@@H](O)[C@H](O)[C@H]1O)C2(C)C)[C@@H]3O`, for which the inhibition result (with RAW264.7; in assay [1]) was “inactive” in each case. The outcome with MCF7, in the assay on SW480, in the assay with SMMC-7721, in the assay with A549 and in the assay on HL-60 was inactive. For the same molecule, the inhibition in vivo at 5 mg/kg with Mus musculus [2] was 50%.
With `C=C1[C@H]2C[C@H](O)C(C)(C)[C@]2(O)CC[C@@]23C[C@@](O)(CC[C@@H]12)[C@](C)(O[C@@H]1O[C@H](CO)[C@@H](O)[C@H](O)[C@H]1O)C3`, the inhibition result (in the assay on RAW264.7; in assay [1]) was “inactive” throughout. Further, the outcome in the assay with MCF7, in the assay with SW480, in the assay with SMMC-7721, in the assay with A549 and with HL-60 was inactive. The inhibition entry in the assay with Mus musculus [2] is “Active”.
Consider `CC(=O)O[C@@H]1[C@H]2CC[C@H]3[C@@](C)(O)[C@@H]4C[C@H](O[C@@H]5O[C@H](CO)[C@@H](O)[C@H](O)[C@H]5O)C(C)(C)[C@@]4(O)[C@H](O)C[C@@]13C[C@@]2(C)O`, for which the inhibition result (in the assay on RAW264.7; in [1]; in the assay with Mus musculus [2]) was “inactive” throughout. The outcome in the assay with MCF7, in the assay on SW480, in the assay with SMMC-7721, with A549 and with HL-60 was inactive.
As for `C=C1[C@H]2C[C@H](O)C(C)(C)[C@@]2(O)[C@H](O)C[C@@]23C[C@@H](CC[C@@H]12)[C@](C)(O[C@@H]1O[C@H](CO)[C@@H](O)[C@H](O)[C@H]1O)C3`, the inhibition result (in the assay on RAW264.7; in [1]) was “inactive” throughout. Also, the outcome in the assay with MCF7, with SW480, with SMMC-7721, in the assay with A549 and in the assay with HL-60 was inactive. Also, in the assay on Mus musculus [2], the inhibition result was “Active”.
